Results: ChEMBL document CHEMBL2150950, “Effect of 4-aryl-2-methyl-5-nitro-1,4-dihydropyridine-3-carboxylates on the guinea pig papillary muscle and isolated human vena saphena magna that is used for coronary artery bypass grafting” (2011)
Calls of active or inactive are those of the source. The rule behind the calls is not given here.

Key:
[1] = Vasodilatory activity in human vena saphena magna assessed as relaxation of phenylephrine-induced smooth muscle contraction at 10^-7 to 10^-4 M; format: functional
Method in brief: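 Saphenous vein rings came from 37 CABG patients. They were bathed in Tyrode's solution (mM: NaCl 137, KCl 5.4, CaCl2 1.8, MgCl2 0.9, Tris HCl 10, glucose 5; pH 7.4), equilibrated 45–60 min and washed every 15 min. Rings were precontracted with 10^-4 M phenylephrine, then given cumulative test agent at 10^-7 to 10^-4 M. Isometric relaxation was recorded, as means ± SE.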

[2] = (§1) Ionotropic effect in guinea pig ventricle papillary muscles assessed as lengthening of 90% repolarized cardiac action potential duration time at 10^-6 M by microelectrode technique relative to untreated control (reference value: 209 to 222 APD50 ms) in presence of 3.1 x 10^-6 M inward rectifier current blocker BaCl2; format: functional, Cavia porcellus
[3] = as §1, with “at 10^-7” for “at 10^-6”; format: functional, Cavia porcellus
[4] = as §1, with “of 50%” for “of 90%”, “at 10^-4” for “at 10^-6”, “value: 180” for “value: 209”, “to 192” for “to 222”; format: functional, Cavia porcellus
[5] = as §1, with “25%” for “90%”, “120” for “209”, “131 APD25” for “222 APD50”; format: functional, Cavia porcellus
[6] = Ionotropic effect in guinea pig right ventricle papillary muscles assessed as contraction force at 10^-6 M by force transduction assay relative to untreated control (reference value: 100%) in presence of 3.1 x 10^-6 M inward rectifier current blocker BaCl2; format: functional, Cavia porcellus, Heart right ventricle
[7] = as §1, with “at 10^-7” for “at 10^-6”, “of 1” for “of 3.1”, “M IKr channel” for “M inward rectifier current”, “blocker Sotalol” for “blocker BaCl2”; format: functional, Cavia porcellus
[8] = (§2) Ionotropic effect in guinea pig ventricle papillary muscles assessed as lengthening of 50% repolarized cardiac action potential duration time at 10^-5 M by microelectrode technique relative to untreated control (reference value: 180 to 192 APD50 ms) in presence of 1 x 10^-6 M IKr channel blocker Sotalol; format: functional, Cavia porcellus
[9] = as §2, with “10^-6” for “10^-5”; format: functional, Cavia porcellus
[10] = as §2, with “25%” for “50%”, “10^-4” for “10^-5”, “120” for “180”, “131 APD25” for “192 APD50”; format: functional, Cavia porcellus
[11] = as §2, with “25%” for “50%”, “10^-6” for “10^-5”, “120” for “180”, “131 APD25” for “192 APD50”; format: functional, Cavia porcellus
[12] = as §2, with “25%” for “50%”, “10^-7” for “10^-5”, “120” for “180”, “131 APD25” for “192 APD50”; format: functional, Cavia porcellus
[13] = as §2, with “10%” for “50%”, “10^-6” for “10^-5”, “52” for “180”, “54 APD10” for “192 APD50”; format: functional, Cavia porcellus
[14] = as §2, with “10%” for “50%”, “10^-7” for “10^-5”, “52” for “180”, “54 APD10” for “192 APD50”; format: functional, Cavia porcellus
[15] = Ionotropic effect in guinea pig right ventricle papillary muscles assessed as contraction force at 10^-4 M by force transduction assay relative to untreated control (reference value: 100%) in presence of 1 x 10^-6 M IKr channel blocker Sotalol; format: functional, Cavia porcellus, Heart right ventricle
[16] = Ionotropic effect in guinea pig right ventricle papillary muscles assessed as contraction force at 10^-6 M by force transduction assay relative to untreated control (reference value: 100%) in presence of 1 x 10^-6 M IKr channel blocker Sotalol; format: functional, Cavia porcellus, Heart right ventricle
[17] = (§3) Ionotropic effect in guinea pig ventricle papillary muscles assessed as lengthening of 90% repolarized cardiac action potential duration time at 10^-4 M by microelectrode technique relative to untreated control (reference value: 209 to 222 APD50 ms) in presence of 2 x 10^-5 M KATP channel blocker glibenclamide; format: functional, Cavia porcellus
[18] = as §3, with “10^-6” for “10^-4”; format: functional, Cavia porcellus
[19] = as §3, with “10^-7” for “10^-4”; format: functional, Cavia porcellus
[20] = as §2, with “at 10^-6” for “at 10^-5”, “of 2” for “of 1”, “x 10^-5” for “x 10^-6”, “M KATP” for “M IKr”, “blocker glibenclamide” for “blocker Sotalol”; format: functional, Cavia porcellus
[21] = as §3, with “25%” for “90%”, “120” for “209”, “131 APD25” for “222 APD50”; format: functional, Cavia porcellus
[22] = as §3, with “25%” for “90%”, “10^-5” for “10^-4”, “120” for “209”, “131 APD25” for “222 APD50”; format: functional, Cavia porcellus
[23] = as §3, with “25%” for “90%”, “10^-7” for “10^-4”, “120” for “209”, “131 APD25” for “222 APD50”; format: functional, Cavia porcellus
[24] = as §3, with “10%” for “90%”, “10^-5” for “10^-4”, “52” for “209”, “54 APD10” for “222 APD50”; format: functional, Cavia porcellus
[25] = as §3, with “10%” for “90%”, “10^-6” for “10^-4”, “52” for “209”, “54 APD10” for “222 APD50”; format: functional, Cavia porcellus
[26] = Ionotropic effect in guinea pig ventricle papillary muscles assessed as lengthening of 90% repolarized cardiac action potential duration time at 10^-5 M by microelectrode technique relative to untreated control (reference value: 132 to 176 APD50 ms); format: functional, Cavia porcellus, Papillary muscle
[27] = Ionotropic effect in guinea pig ventricle papillary muscles assessed as lengthening of 50% repolarized cardiac action potential duration time at 10^-5 M by microelectrode technique relative to untreated control (reference value: 132 to 176 APD50 ms); format: functional, Cavia porcellus, Papillary muscle
[28] = Ionotropic effect in guinea pig ventricle papillary muscles assessed as lengthening of 50% repolarized cardiac action potential duration time at 10^-7 M by microelectrode technique relative to untreated control (reference value: 132 to 176 APD50 ms); format: functional, Cavia porcellus, Papillary muscle
[29] = Ionotropic effect in guinea pig ventricle papillary muscles assessed as lengthening of 25% repolarized cardiac action potential duration time at 10^-5 M by microelectrode technique relative to untreated control (reference value: 84 to 104 APD25 ms); format: functional, Cavia porcellus, Papillary muscle
[30] = Ionotropic effect in guinea pig ventricle papillary muscles assessed as lengthening of 25% repolarized cardiac action potential duration time at 10^-6 M by microelectrode technique relative to untreated control (reference value: 84 to 104 APD25 ms); format: functional, Cavia porcellus, Papillary muscle
[31] = Ionotropic effect in guinea pig ventricle papillary muscles assessed as lengthening of 10% repolarized cardiac action potential duration time at 10^-7 M by microelectrode technique relative to untreated control (reference value: 37 to 47 APD10 ms); format: functional, Cavia porcellus, Papillary muscle

## CCCOCCOC(=O)C1=C(C)NC=C([N+](=O)[O-])C1c1ccccc1OC(F)F (stereo unspecified)
[1]
  Activity: Active
[2]
  Time: 250.7 ms
[3]
  Time: 237 ms
[4]
  Time: 238 ms
[5]
  Time: 149.7 ms
[6]
  Activity: 118%
[7]
  Time: 224.4 ms
[8]
  Time: 199 ms
[9]
  Time: 192 ms
[10]
  Time: 142 ms
[11]
  Time: 132.9 ms
[12]
  Time: 130 ms
[13]
  Time: 49 ms
[14]
  Time: 54.2 ms
[15]
  Activity: 154.8%
[16]
  Activity: 93.6%
[17]
  Time: 276 ms
[18]
  Time: 247 ms
[19]
  Time: 234.5 ms
[20]
  Time: 219 ms
[21]
  Time: 164.8 ms
[22]
  Time: 155 ms
[23]
  Time: 141 ms
[24]
  Time: 61 ms
[25]
  Time: 59.6 ms
[26]
  Time: 238.5 ms
[27]
  Time: 205.8 ms
[28]
  Time: 188.5 ms
[29]
  Time: 133 ms
[30]
  Time: 118.6 ms
[31]
  Time: 40 ms
